Source: ChEMBL document CHEMBL3600351, “Exploiting translational stalling peptides in an effort to extend azithromycin interaction within the prokaryotic ribosome nascent peptide exit tunnel” (Bioorg Med Chem, 2015)
In brackets after ≈: the same amount, converted by molar mass. Activity calls are given as the source filed them. No cut-off for these calls is given here.

Key:
[1] = system: Staphylococcus aureus; experiment: Ratio of MIC50 for Staphylococcus aureus ATCC 29213 in absence of 50% bovine serum to MIC50 for Staphylococcus aureus ATCC29213 in presence of 50% bovine serum; assay type: functional
In short: (§1)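 S. aureus ATCC 29213 overnight culture (37 °C) diluted 1:1000 in 50% bovine serum/broth and run by liquid microdilution. Growth was taken from OD600 change over 18 h at 37 °C to give MIC50, in triplicate against a vehicle control. The enhancement ratio is MIC50 without serum divided by MIC50 with serum.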

[2] = system: Staphylococcus aureus; experiment: Antibacterial activity against Staphylococcus aureus ATCC 29213 assessed as inhibition of bacterial growth after 18 hrs by liquid microdilution method; assay type: functional; conditions: ATCC 29213, 18 h
In short: (§2)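 Liquid microdilution. Overnight 37 °C cultures, E. coli ATCC 27856 in LB and S. aureus ATCC 29213 in TSB, diluted 1:1000 in the same medium and exposed to compound. Growth was taken from OD600 before and after 18 h at 37 °C. MIC50 is the read-out. Triplicate, normalized to an internal vehicle control.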

[3] = system: Escherichia coli; experiment: Antibacterial activity against Escherichia coli ATCC 27856 assessed as inhibition of bacterial growth after 18 hrs by liquid microdilution method; assay type: functional; in short: as §2
[4] = system: Staphylococcus aureus; experiment: Antibacterial activity against Staphylococcus aureus ATCC 29213 assessed as inhibition of bacterial growth after 18 hrs in presence of 50% bovine serum by liquid microdilution method; assay type: functional; conditions: ATCC 29213, 18 h; in short: as §1
[5] = Inhibition of ribosome nascent peptide exit tunnel in Escherichia coli S30 extract assessed as inhibition of prokaryotic translation in presence of amino acids incubated for 20 mins by luciferase reporter gene assay
In short: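 E. coli S30 cell-free extract with all amino acids, preincubated with compound for 20 min at room temperature. Luciferase control template added, translation run 60 min at 37 °C, then stopped by 5 min on ice. Luminescence was read after luciferin addition. IC50 from nonlinear fit, triplicate, normalized to vehicle control.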

[6] = system: Staphylococcus aureus; experiment: Antibacterial activity against Erm+ methicillin-resistant Staphylococcus aureus ATCC 33591 assessed as inhibition of bacterial growth after 18 hrs by liquid microdilution method; assay type: functional
In short: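 MRSA grown overnight at 37 °C in Nutrient broth, diluted 1:1000 in the same medium, then plated with the compounds. Growth was judged by comparing OD600 before and after 18 h at 37 °C. MIC50 was taken by liquid microdilution. Vancomycin was the positive control. Each compound was run in triplicate and standardized against an internal vehicle control.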

[7] = Binding affinity to ribosome nascent peptide exit tunnel in rabbit reticulocyte extract assessed as inhibition of eukaryotic translation in presence of amino acids incubated for 20 mins by luciferase reporter gene assay; design: species or system Oryctolagus cuniculus
In short: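 Nuclease-treated rabbit reticulocyte lysate with all amino acids, preincubated with compound for 20 min at room temperature. Luciferase control template added, translation run 90 min at 30 °C, then stopped by 5 min on ice. Luminescence was read after luciferin addition. IC50 from nonlinear fit, triplicate, normalized to vehicle control.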

Structure (SMILES): CC[C@H]1OC(=O)[C@H](C)[C@@H](O[C@H]2C[C@@](C)(OC)[C@@H](O)[C@H](C)O2)[C@H](C)[C@@H](O[C@@H]2O[C@H](C)C[C@H](N(C)C)[C@H]2O)[C@](C)(O)C[C@@H](C)CN(CCCCc2cn(CCn3ccc4cc([N+](=O)[O-])ccc43)nn2)[C@H](C)[C@@H](O)[C@]1(C)O
- Ratio [1]: 2.5
- MIC50 [2]: 1.56 µg/mL (≈ 1.49 µM)
- MIC50 ([3]; ATCC 27856, 18 h): 16 µg/mL (≈ 15.3 µM)
- MIC50 [4]: 0.63 µg/mL
- IC50 [5]: 0.811 µM
- MIC50 [6]: inactive
- IC50 [7]: > 250 µM

Structure (SMILES): O=C(N[C@H](CO)[C@H](O)c1ccc([N+](=O)[O-])cc1)C(Cl)Cl [CHLORAMPHENICOL]
- MIC50 ([3]; ATCC 27856, 18 h): 4 µg/mL (≈ 12.4 µM)

Structure (SMILES): CC[C@H]1OC(=O)[C@H](C)[C@@H](O[C@H]2C[C@@](C)(OC)[C@@H](O)[C@H](C)O2)[C@H](C)[C@@H](O[C@@H]2O[C@H](C)C[C@H](N(C)C)[C@H]2O)[C@](C)(O)C[C@@H](C)CN(CCCCc2cn(CC)nn2)[C@H](C)[C@@H](O)[C@]1(C)O
- Ratio [1]: 10
- MIC50 [2]: 3.13 µg/mL (≈ 3.53 µM)
- MIC50 ([3]; ATCC 27856, 18 h): 32 µg/mL (≈ 36.1 µM)
- MIC50 [4]: 0.31 µg/mL
- IC50 [5]: 1.22 µM
- MIC50 [6]: inactive
- IC50 [7]: > 250 µM

Structure (SMILES): CC[C@H]1OC(=O)[C@H](C)[C@@H](O[C@H]2C[C@@](C)(OC)[C@@H](O)[C@H](C)O2)[C@H](C)[C@@H](O[C@@H]2O[C@H](C)C[C@H](N(C)C)[C@H]2O)[C@](C)(O)C[C@@H](C)CN(Cc2ccc(-c3cn(CCN4CCc5ccccc54)nn3)cc2)[C@H](C)[C@@H](O)[C@]1(C)O
- Ratio [1]: 2
- MIC50 [2]: 1.56 µg/mL (≈ 1.5 µM)
- MIC50 ([3]; ATCC 27856, 18 h): 64 µg/mL (≈ 61.7 µM)
- MIC50 [4]: 0.78 µg/mL
- IC50 [5]: 0.555 µM
- MIC50 [6]: inactive
- IC50 [7]: > 250 µM

Structure (SMILES): CC[C@H]1OC(=O)[C@H](C)[C@@H](O[C@H]2C[C@@](C)(OC)[C@@H](O)[C@H](C)O2)[C@H](C)[C@@H](O[C@@H]2O[C@H](C)C[C@H](N(C)C)[C@H]2O)[C@](C)(O)C[C@@H](C)CN(Cc2ccc(-c3cn(CCn4ccc5cc([N+](=O)[O-])ccc54)nn3)cc2)[C@H](C)[C@@H](O)[C@]1(C)O
- Ratio [1]: 4
- MIC50 [2]: 1.56 µg/mL (≈ 1.44 µM)
- MIC50 ([3]; ATCC 27856, 18 h): 128 µg/mL (≈ 118 µM)
- MIC50 [4]: 0.39 µg/mL
- IC50 [5]: 0.442 µM
- MIC50 [6]: inactive
- IC50 [7]: > 250 µM

Structure (SMILES): CC[C@H]1OC(=O)[C@H](C)[C@@H](O[C@H]2C[C@@](C)(OC)[C@@H](O)[C@H](C)O2)[C@H](C)[C@@H](O[C@@H]2O[C@H](C)C[C@H](N(C)C)[C@H]2O)[C@](C)(O)C[C@@H](C)CN(CCCCc2cn(CCc3c[nH]c4ccccc34)nn2)[C@H](C)[C@@H](O)[C@]1(C)O
- Ratio [1]: 10
- MIC50 [2]: 0.78 µg/mL (≈ 0.779 µM)
- MIC50 ([3]; ATCC 27856, 18 h): 16 µg/mL (≈ 16 µM)
- MIC50 [4]: 0.078 µg/mL
- IC50 [5]: 0.54 µM
- MIC50 [6]: inactive
- IC50 [7]: > 250 µM

Structure (SMILES): CC[C@H]1OC(=O)[C@H](C)[C@@H](O[C@H]2C[C@@](C)(OC)[C@@H](O)[C@H](C)O2)[C@H](C)[C@@H](O[C@@H]2O[C@H](C)C[C@H](N(C)C)[C@H]2O)[C@](C)(O)C[C@@H](C)CN(CCCCc2cn(CCn3ccc4cc(OC)ccc43)nn2)[C@H](C)[C@@H](O)[C@]1(C)O
- Ratio [1]: 10
- MIC50 [2]: 1.56 µg/mL (≈ 1.51 µM)
- MIC50 ([3]; ATCC 27856, 18 h): 16 µg/mL (≈ 15.5 µM)
- MIC50 [4]: 0.16 µg/mL
- IC50 [5]: 0.238 µM
- MIC50 [6]: inactive
- IC50 [7]: > 250 µM

Structure (SMILES): CN[C@H](CC(C)C)C(=O)N[C@H]1C(=O)N[C@@H](CC(N)=O)C(=O)N[C@H]2C(=O)N[C@H]3C(=O)N[C@H](C(=O)N[C@H](C(=O)O)c4cc(O)cc(O)c4-c4cc3ccc4O)[C@H](O)c3ccc(c(Cl)c3)Oc3cc2cc(c3O[C@@H]2O[C@H](CO)[C@@H](O)[C@H](O)[C@H]2O[C@H]2C[C@](C)(N)[C@H](O)[C@H](C)O2)Oc2ccc(cc2Cl)[C@H]1O [VANCOMYCIN]
- Ratio [1]: 1
- MIC50 [2]: 1.56 µg/mL (≈ 1.08 µM)
- MIC50 [4]: 1.56 µg/mL
- MIC50 ([6]; ATCC 33591, 18 h): 4 µg/mL (≈ 2.76 µM)

Structure (SMILES): CC[C@H]1OC(=O)[C@H](C)[C@@H](O[C@H]2C[C@@](C)(OC)[C@@H](O)[C@H](C)O2)[C@H](C)[C@@H](O[C@@H]2O[C@H](C)C[C@H](N(C)C)[C@H]2O)[C@](C)(O)C[C@@H](C)CN(CCCCc2cn(CCc3c[nH]c4ccc(F)cc34)nn2)[C@H](C)[C@@H](O)[C@]1(C)O
- Ratio [1]: 5
- MIC50 [2]: 0.78 µg/mL (≈ 0.765 µM)
- MIC50 ([3]; ATCC 27856, 18 h): 32 µg/mL (≈ 31.4 µM)
- MIC50 [4]: 0.16 µg/mL
- IC50 [5]: 2.6 µM
- MIC50 [6]: inactive
- IC50 [7]: > 250 µM

Structure (SMILES): CC[C@H]1OC(=O)[C@H](C)[C@@H](O[C@H]2C[C@@](C)(OC)[C@@H](O)[C@H](C)O2)[C@H](C)[C@@H](O[C@@H]2O[C@H](C)C[C@H](N(C)C)[C@H]2O)[C@](C)(O)C[C@@H](C)CN(Cc2ccc(-c3cn(CCc4c[nH]c5ccc(F)cc45)nn3)cc2)[C@H](C)[C@@H](O)[C@]1(C)O
- Ratio [1]: 2
- MIC50 [2]: 3.13 µg/mL (≈ 2.97 µM)
- MIC50 [3]: inactive
- MIC50 [4]: 1.56 µg/mL
- IC50 [5]: 2.03 µM
- MIC50 [6]: inactive
- IC50 [7]: > 250 µM

Structure (SMILES): CC[C@H]1OC(=O)[C@H](C)[C@@H](O[C@H]2C[C@@](C)(OC)[C@@H](O)[C@H](C)O2)[C@H](C)[C@@H](O[C@@H]2O[C@H](C)C[C@H](N(C)C)[C@H]2O)[C@](C)(O)C[C@@H](C)CN(Cc2ccc(-c3cn(CCn4ccc5cc(OC)ccc54)nn3)cc2)[C@H](C)[C@@H](O)[C@]1(C)O
- Ratio [1]: 2
- MIC50 [2]: 1.56 µg/mL (≈ 1.46 µM)
- MIC50 [3]: inactive
- MIC50 [4]: 0.78 µg/mL
- IC50 [5]: 0.504 µM
- MIC50 [6]: inactive
- IC50 [7]: > 250 µM

Structure (SMILES): CC[C@H]1OC(=O)[C@H](C)[C@@H](O[C@H]2C[C@@](C)(OC)[C@@H](O)[C@H](C)O2)[C@H](C)[C@@H](O[C@@H]2O[C@H](C)C[C@H](N(C)C)[C@H]2O)[C@](C)(O)C[C@@H](C)CN(CCCCc2cn(CCn3ccc4cc(F)ccc43)nn2)[C@H](C)[C@@H](O)[C@]1(C)O
- Ratio [1]: 5
- MIC50 [2]: 1.56 µg/mL (≈ 1.53 µM)
- MIC50 ([3]; ATCC 27856, 18 h): 16 µg/mL (≈ 15.7 µM)
- MIC50 [4]: 0.31 µg/mL
- IC50 [5]: 0.646 µM
- MIC50 [6]: inactive
- IC50 [7]: > 250 µM

Structure (SMILES): CC[C@H]1OC(=O)[C@H](C)[C@@H](O[C@H]2C[C@@](C)(OC)[C@@H](O)[C@H](C)O2)[C@H](C)[C@@H](O[C@@H]2O[C@H](C)C[C@H](N(C)C)[C@H]2O)[C@](C)(O)C[C@@H](C)CN(Cc2ccc(-c3cn(CCn4ccc5cc(F)ccc54)nn3)cc2)[C@H](C)[C@@H](O)[C@]1(C)O
- Ratio [1]: 2
- MIC50 [2]: 1.56 µg/mL (≈ 1.48 µM)
- MIC50 ([3]; ATCC 27856, 18 h): 64 µg/mL (≈ 60.8 µM)
- MIC50 [4]: 0.78 µg/mL
- IC50 [5]: 0.463 µM
- MIC50 [6]: inactive
- IC50 [7]: > 250 µM

Structure (SMILES): CC[C@H]1OC(=O)[C@H](C)[C@@H](O[C@H]2C[C@@](C)(OC)[C@@H](O)[C@H](C)O2)[C@H](C)[C@@H](O[C@@H]2O[C@H](C)C[C@H](N(C)C)[C@H]2O)[C@](C)(O)C[C@@H](C)CN(CCCCc2cn(CCc3c[nH]c4ccc(Cl)cc34)nn2)[C@H](C)[C@@H](O)[C@]1(C)O
- Ratio [1]: 5
- MIC50 [2]: 0.78 µg/mL (≈ 0.753 µM)
- MIC50 ([3]; ATCC 27856, 18 h): 32 µg/mL (≈ 30.9 µM)
- MIC50 [4]: 0.16 µg/mL
- IC50 [5]: 0.88 µM
- MIC50 [6]: inactive
- IC50 [7]: > 250 µM
